# Source: ChEMBL document CHEMBL3813699, “Structure-Activity Relationships of a Diverse Class of Halogenated Phenazines That Targets Persistent, Antibiotic-Tolerant Bacterial Biofilms and Mycobacterium tuberculosis” (J Med Chem, 2016)
# Key:
# Staphylococcus aureus [1] = test: Antibacterial activity against methicillin-resistant Staphylococcus aureus BAA-44 incubated for 16 to 18 hrs by broth microdilution method; assay type: functional
# Staphylococcus aureus [2] = test: Antibiofilm activity against methicillin-resistant Staphylococcus aureus BAA-1707 assessed as biofilm eradication incubated for 24 hrs by CBD assay; assay type: functional; conditions: for MBC: Staphylococcus aureus, BAA-1707, 24 h
# Procedure, shortened: (§1)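 Calgary Biofilm Device: pegs inoculated with mid-log culture diluted 1,000-fold in TSB + 0.5% glucose, 24 h 37 °C; washed pegs challenged with 2-fold dilutions 24 h 37 °C; pegs moved to fresh TSBG 24 h; MBEC = lowest concentration leaving no turbidity; 2–6 independent experiments.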
# Staphylococcus aureus [3] = test: Antibacterial activity against methicillin-resistant Staphylococcus aureus clinical isolate 2 incubated for 16 hrs by broth microdilution method in presence of Fe2+; assay type: functional; conditions: isolate 2, 16 h
# Staphylococcus aureus [4] = test: Antibacterial activity against methicillin-resistant Staphylococcus aureus clinical isolate 2 incubated for 16 hrs by broth microdilution method in presence of Cu2+; assay type: functional; conditions: isolate 2, 16 h
# [5] = system: Staphylococcus epidermidis; test: Antibacterial activity against Staphylococcus epidermidis ATCC 12228 incubated for 16 to 18 hrs by broth microdilution method; assay type: functional
# [6] = system: Staphylococcus epidermidis; test: Antibacterial activity against methicillin-resistant Staphylococcus epidermidis ATCC 35984 incubated for 16 to 18 hrs by broth microdilution method; assay type: functional
# Staphylococcus aureus [7] = test: Antibiofilm activity against methicillin-resistant Staphylococcus aureus isolate 2 assessed as biofilm eradication incubated for 24 hrs by CBD assay; assay type: functional; conditions: for MBC: Staphylococcus aureus, isolate 2, 24 h; procedure, shortened: as §1
# Staphylococcus aureus [8] = test: Antibacterial activity against methicillin-resistant Staphylococcus aureus clinical isolate 2 incubated for 16 hrs by broth microdilution method; assay type: functional; conditions: isolate 2, 16 h
# Staphylococcus aureus [9] = test: Antibacterial activity against methicillin-resistant Staphylococcus aureus BAA-1707 incubated for 16 to 18 hrs by broth microdilution method; assay type: functional
# Staphylococcus aureus [10] = test: Antibacterial activity against methicillin-resistant Staphylococcus aureus clinical isolate 2 incubated for 16 to 18 hrs by broth microdilution method; assay type: functional
# [11] = system: Staphylococcus epidermidis; test: Antibacterial activity against methicillin-resistant Staphylococcus epidermidis ATCC 35984 assessed as biofilm eradication incubated for 24 hrs by CBD assay; assay type: functional; conditions: for MBC: Staphylococcus epidermidis, ATCC 35984, 24 h; procedure, shortened: as §1
# Staphylococcus aureus [12] = test: Ratio of MBEC to MBC for methicillin-resistant Staphylococcus aureus clinical isolate 2 biofilm eradication; assay type: functional
# Procedure, shortened: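 From the same CBD challenge plate, MBC taken by subculturing 20 µL into 180 µL TSBG overnight at 37 °C (no turbidity); MBEC from recovered pegs in fresh TSBG 24 h; ratio MBEC:MBC against MRSA-2.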
# Enterococcus faecium [13] = test: Antibacterial activity against vancomycin-resistant Enterococcus faecium ATCC 700221 incubated for 16 to 18 hrs by broth microdilution method; assay type: functional
# HeLa = test: Cytotoxicity against human HeLa cells after 24 hrs by LDH release assay; assay type: cell-based
# Procedure, shortened: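 HeLa in DMEM + 10% FBS, 37 °C 5% CO2, at 70–80% confluence treated with 25, 50, 100 µM for 24 h; DMSO vehicle; Triton X-100 2% v/v max-LDH control, medium-only negative; supernatant with LDH reaction mix 30 min room temperature, stopped, absorbance 490 nm.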
# [14] = Induction of hemolysis in human RBC at 200 uM incubated for 1 hr; assay type: cell-based, Erythrocyte; conditions: red blood cells, read-out: Activity
# Procedure, shortened: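 Human RBCs (EDTA), washed three times in Tris-buffered saline pH 7.2; 2% hRBC with compound at final 200 µM, 1 h 37 °C; supernatant OD405; % hemolysis relative to DMSO (0%) and Triton X (100%).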
# [15] = system: Mycobacterium tuberculosis; test: Antibacterial activity against Mycobacterium tuberculosis H37Ra ATCC 25177 after 7 days by two-fold serial dilution method; assay type: functional; conditions: H37Ra ATCC 25177, 168 h
# Enterococcus faecium [16] = test: Antibiofilm activity against […]-resistant Enterococcus faecium ATCC 700221 assessed as biofilm eradication incubated for 24 hrs by CBD assay; assay type: functional; conditions: for MBC: Enterococcus faecium, ATCC 700221, 24 h; procedure, shortened: as §1
# Staphylococcus aureus [17] = test: Antibacterial activity against methicillin-resistant Staphylococcus aureus clinical isolate 2 incubated for 16 hrs by broth microdilution method in presence of tiron; assay type: functional; conditions: isolate 2, 16 h
# Staphylococcus aureus [18] = test: Antibiofilm activity against methicillin-resistant Staphylococcus aureus BAA-44 assessed as biofilm eradication incubated for 24 hrs by CBD assay; assay type: functional; conditions: for MBC: Staphylococcus aureus, BAA-44, 24 h; procedure, shortened: as §1
# [19] = Aqueous solubility of compound in media after 16 hrs; assay type: physicochemical
# Staphylococcus aureus [20] = test: Antibacterial activity against Staphylococcus aureus ATCC 25923 incubated for 16 to 20 hrs by broth microdilution method; assay type: functional
# [21] = system: Staphylococcus epidermidis; test: Antibacterial activity against Staphylococcus epidermidis ATCC 12228 incubated for 16 to 20 hrs by broth microdilution method; assay type: functional
Structure (SMILES),MIC (Staphylococcus aureus [1]) [µM],MBEC (Staphylococcus aureus [2]) [µM],MBC (Staphylococcus aureus [2]) [µM],MIC (Staphylococcus aureus [3]) [µM],MIC [5] [µM],MIC [6] [µM],MBEC (Staphylococcus aureus [7]) [µM],MBC (Staphylococcus aureus [7]) [µM],MIC (Staphylococcus aureus [8]) [µM],MIC (Staphylococcus aureus [9]) [µM],MIC (Staphylococcus aureus [10]) [µM],MBEC [11] [µM],MBC [11] [µM],MIC (Enterococcus faecium [13]) [µM],IC50 (HeLa) [µM],"hemolysis at 1 h, 200 µM [14] [%]",MBC (Enterococcus faecium [16]) [µM],also measured
CCCCCCCCCC(=O)N[C@@H](Cc1c[nH]c2ccccc12)C(=O)N[C@@H](CC(N)=O)C(=O)N[C@@H](CC(=O)O)C(=O)N[C@@H]1C(=O)NCC(=O)N[C@@H](CCCN)C(=O)N[C@@H](CC(=O)O)C(=O)N[C@H](C)C(=O)N[C@@H](CC(=O)O)C(=O)NCC(=O)N[C@H](CO)C(=O)N[C@@H]([C@H](C)CC(=O)O)C(=O)N[C@@H](CC(=O)c2ccccc2N)C(=O)O[C@@H]1C [DAPTOMYCIN],18.8,>2000,125,6.25,6.25,12.5,>2000,62.5,6.25,3.13,,,,,,,,MIC (Staphylococcus aureus [4]): 12.5 µM
CO[C@H]1/C=C/O[C@@]2(C)Oc3c(C)c(O)c4c(O)c(c(/C=N/N5CCN(C)CC5)c(O)c4c3C2=O)NC(=O)/C(C)=C\C=C\[C@H](C)[C@H](O)[C@@H](C)[C@@H](O)[C@@H](C)[C@H](OC(C)=O)[C@@H]1C [RIFAMPIN],,,,,0.1,0.1,46.9,2,,,0.1,15.6,3,,,,,Ratio (Staphylococcus aureus [12]): >23
Oc1c(Cl)cc(I)c2nc3ccccc3nc12,1.56,,,,1.56,1.56,125,15.6,,1.56,1.56,,,6.25,> 100,5.1,,
CN[C@@H]1[C@H](O[C@H]2[C@H](O[C@H]3[C@H](O)[C@@H](O)[C@H](N=C(N)N)[C@@H](O)[C@@H]3N=C(N)N)O[C@@H](C)[C@]2(O)C=O)O[C@@H](CO)[C@H](O)[C@H]1O [STREPTOMYCIN],,,,,,,,,,,,,,,,,,MIC [15]: 1.32 µM
Oc1c(I)cc(I)c2nc3ccccc3nc12,3.13,,,,1.56,1.17,93.8,31.3,,3.13,3.13,23.5,31.3,6.25,> 100,≤ 1,23.5,MBEC (Enterococcus faecium [16]): 15.6 µM
Cc1nc2c(I)cc(I)c(O)c2nc1C,,,,,2.35,,,93.8,1.17,,,125,23.5,6.25,> 100,1.2,,MIC [15]: > 50 µM
Oc1ccc(Br)c2nc3cc(Br)c(Br)cc3nc12,1.56,,,25,,3.13,>200,> 200,12.5,0.56,1.56,>200,> 200,6.25,,≤ 1,> 200,MIC (Staphylococcus aureus [4]): > 100 µM; MIC (Staphylococcus aureus [17]): 0.1 µM; MBEC (Enterococcus faecium [16]): >200 µM
C[C@H]1c2cccc(O)c2C(=O)C2=C(O)[C@]3(O)C(=O)C(C(N)=O)=C(O)[C@@H](N(C)C)[C@@H]3[C@@H](O)[C@@H]21.O [DOXYCYCLINE],,,,,,,46.9,2,,,,,,,,,,Ratio (Staphylococcus aureus [12]): >23
Oc1c(Cl)cc(Br)c2nc3cc(Br)c(Br)cc3nc12,25,,,,0.08,0.3,25,25,3.13,,12.5,3.13,1.56,0.39,> 100,2.1,,MIC (Staphylococcus aureus [4]): > 100 µM; MIC (Staphylococcus aureus [17]): 0.2 µM
Oc1c(Br)cc(Br)c2nccnc12,12.5,,,,18.8,18.8,>2000,1500,,6.25,25,,,100,> 100,1.8,,
Oc1ccc(I)c2nc3cc(Cl)c(Cl)cc3nc12,,>200,75,3.13,,0.78,37.5,25,,0.15,0.39,75,9.38,3.13,> 100,1.4,3.13,MIC [15]: 3.13 µM; MBEC (Staphylococcus aureus [18]): >200 µM; MBC (Staphylococcus aureus [18]): 75 µM; MIC (Staphylococcus aureus [17]): 0.2 µM; solubility at 16 h [19]: 200 µM
Oc1c(Br)ccc2nc3ccccc3nc12,,,,,,,,,,,,,,,,,,MIC (Staphylococcus aureus [20]): 6.25 µM; MIC [21]: 1.7 µg/mL
CC(=O)NC[C@H]1CN(c2ccc(N3CCOCC3)c(F)c2)C(=O)O1 [LINEZOLID],,>2000,31.3,6.25,,3.13,,,6.25,12.5,3.13,,,3.13,,≤ 1,,
Oc1c(Br)cc(Br)c2nc3cc(Br)c(Br)cc3nc12,25,50,6.25,,0.08,,,,,12.5,6.25,6.25,1.56,0.39,> 100,≤ 1,0.39,MIC [15]: > 50 µM; MBEC (Enterococcus faecium [16]): 0.39 µM
Oc1c(Br)cc(I)c2nc3ccccc3nc12,,93.8,23.5,6.25,,,62.5,31.3,,,,188,11.7,6.25,> 100,2.9,3,MBEC (Staphylococcus aureus [18]): 93.8 µM; MBC (Staphylococcus aureus [18]): 46.9 µM; MIC (Staphylococcus aureus [4]): 50 µM; MBEC (Enterococcus faecium [16]): 5.9 µM
